Reference: ChEMBL document CHEMBL1135898, “Synthesis and antimycobacterial activity of 6-arylpurines: the requirements for the N-9 substituent in active antimycobacterial purines” (J Med Chem, 2002)
≈ marks a conversion by molar mass, not a printed value.

Experiments:
[1] = tested on: Mycobacterium tuberculosis; assay: Minimum Inhibitory Concentration against drug-resistant strain of Mycobacterium tuberculosis Erdman; assay type: functional
Summary of the method: (§1)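 MICs by microplate alamar blue assay against M. tuberculosis strains resistant to isoniazid (ATCC 35822), rifampin (ATCC 35838), ethambutol, kanamycin or ciprofloxacin, drug-sensitive strain Erdman, and M. avium (ATCC 25291). MIC = minimum concentration giving 90% growth inhibition.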

Mycobacterium avium = assay: Minimum Inhibitory Concentration against drug-resistant strain of Mycobacterium tuberculosis avium; assay type: functional; summary of the method: as §1

## Clc1nc(-c2ccco2)c2ncn(Cc3ccccc3)c2n1
[1]
  MIC: 12.5 µg/mL (≈ 40.2 µM)
Mycobacterium avium
  MIC: 25 µg/mL (≈ 80.5 µM)
